From ChEMBL document CHEMBL1137534, “Synthesis and screening for acetylcholinesterase inhibitor activity of some novel 2-butyl-1,3-diaza-spiro[4,4]non-1-en-4-ones: derivatives of irbesartan key intermediate” (Bioorg Med Chem, 2007)

Key:
Acetylcholinesterase [1] = target: Acetylcholinesterase (Electrophorus electricus, UniProt O42275); assay: Inhibition of electric eel AChE by Ellman colorimetric assay
Procedure, shortened: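 Electric eel AChE stock was kept frozen in 0.1 M KH2PO4 (pH 8). Assay used phosphate buffer pH 8.0, DTNB and 1.0 mM acetylthiocholine at 37 °C, after 10 min enzyme–inhibitor preincubation. A412 was read at 1-min intervals for 10 min. Inhibitor range was 0–200 nM. IC50 was taken at 50% inhibition; duplicates, mean reported.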

Acetylcholinesterase [2] = target: T1, Acetylcholinesterase (Rattus norvegicus, UniProt P37136); assay: Inhibition of Wistar rat brain AChE by Ellman colorimetric assay
T1 sequence (P37136 whole entry): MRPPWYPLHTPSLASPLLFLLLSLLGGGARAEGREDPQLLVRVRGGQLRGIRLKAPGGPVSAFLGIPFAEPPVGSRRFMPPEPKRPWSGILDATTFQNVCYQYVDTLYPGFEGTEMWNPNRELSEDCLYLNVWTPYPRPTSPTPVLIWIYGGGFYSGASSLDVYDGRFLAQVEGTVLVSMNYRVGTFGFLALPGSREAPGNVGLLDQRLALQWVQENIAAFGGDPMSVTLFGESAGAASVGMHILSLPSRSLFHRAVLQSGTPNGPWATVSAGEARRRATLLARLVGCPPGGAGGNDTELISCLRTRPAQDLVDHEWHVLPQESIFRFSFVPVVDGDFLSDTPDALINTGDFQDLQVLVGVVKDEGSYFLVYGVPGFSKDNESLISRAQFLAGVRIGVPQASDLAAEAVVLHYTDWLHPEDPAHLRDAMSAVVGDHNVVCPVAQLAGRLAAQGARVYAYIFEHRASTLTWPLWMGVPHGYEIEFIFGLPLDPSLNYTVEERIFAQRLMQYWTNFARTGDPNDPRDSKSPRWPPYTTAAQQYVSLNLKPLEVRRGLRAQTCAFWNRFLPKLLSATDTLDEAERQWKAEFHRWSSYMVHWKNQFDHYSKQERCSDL
Procedure, shortened: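 Rat brain homogenate as the enzyme source. Ellman method with DTNB and 1.0 mM acetylthiocholine at 37 °C. Enzyme, buffer, DTNB and inhibitor were preincubated 10 min before substrate was added. Absorbance at 412 nm was read every 1 min for 10 min. Inhibitor range was 0–200 nM. IC50 is the concentration giving 50% inhibition; duplicate means.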

Acetylcholinesterase [3] = target: Acetylcholinesterase (Homo sapiens, UniProt P22303); assay: Inhibition of human serum AChE by Ellman colorimetric assay
Procedure, shortened: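 Crude AChE was the supernatant of fresh volunteer blood mixed with 3.8% trisodium citrate (9:1) and spun at 3000 rpm, 0 °C, 20 min. Ellman assay with DTNB and 1.0 mM acetylthiocholine at 37 °C, after 10 min preincubation with inhibitor. A412 was followed over 10 min. Inhibitor range was 0–200 nM. IC50 is the 50% inhibition point; duplicate means.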

Acetylcholinesterase (Electrophorus electricus, UniProt O42275), sequence (O42275 whole entry): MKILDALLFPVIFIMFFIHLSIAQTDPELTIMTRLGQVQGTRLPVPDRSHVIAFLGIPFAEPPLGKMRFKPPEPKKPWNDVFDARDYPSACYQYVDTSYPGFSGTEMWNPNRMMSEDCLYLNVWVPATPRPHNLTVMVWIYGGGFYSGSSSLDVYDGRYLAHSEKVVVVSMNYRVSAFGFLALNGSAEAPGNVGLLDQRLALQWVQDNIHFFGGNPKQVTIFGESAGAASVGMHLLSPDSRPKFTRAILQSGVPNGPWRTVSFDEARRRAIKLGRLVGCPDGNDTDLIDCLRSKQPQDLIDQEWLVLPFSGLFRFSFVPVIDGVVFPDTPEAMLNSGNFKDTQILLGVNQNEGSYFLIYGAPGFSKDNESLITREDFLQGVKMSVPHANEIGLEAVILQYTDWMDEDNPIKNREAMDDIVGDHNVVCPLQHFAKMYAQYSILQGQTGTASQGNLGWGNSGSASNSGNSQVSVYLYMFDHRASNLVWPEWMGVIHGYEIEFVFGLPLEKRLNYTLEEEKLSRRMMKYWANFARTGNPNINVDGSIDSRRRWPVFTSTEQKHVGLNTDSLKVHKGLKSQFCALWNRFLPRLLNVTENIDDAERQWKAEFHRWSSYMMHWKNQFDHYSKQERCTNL
Acetylcholinesterase (Homo sapiens, UniProt P22303), sequence (P22303 whole entry): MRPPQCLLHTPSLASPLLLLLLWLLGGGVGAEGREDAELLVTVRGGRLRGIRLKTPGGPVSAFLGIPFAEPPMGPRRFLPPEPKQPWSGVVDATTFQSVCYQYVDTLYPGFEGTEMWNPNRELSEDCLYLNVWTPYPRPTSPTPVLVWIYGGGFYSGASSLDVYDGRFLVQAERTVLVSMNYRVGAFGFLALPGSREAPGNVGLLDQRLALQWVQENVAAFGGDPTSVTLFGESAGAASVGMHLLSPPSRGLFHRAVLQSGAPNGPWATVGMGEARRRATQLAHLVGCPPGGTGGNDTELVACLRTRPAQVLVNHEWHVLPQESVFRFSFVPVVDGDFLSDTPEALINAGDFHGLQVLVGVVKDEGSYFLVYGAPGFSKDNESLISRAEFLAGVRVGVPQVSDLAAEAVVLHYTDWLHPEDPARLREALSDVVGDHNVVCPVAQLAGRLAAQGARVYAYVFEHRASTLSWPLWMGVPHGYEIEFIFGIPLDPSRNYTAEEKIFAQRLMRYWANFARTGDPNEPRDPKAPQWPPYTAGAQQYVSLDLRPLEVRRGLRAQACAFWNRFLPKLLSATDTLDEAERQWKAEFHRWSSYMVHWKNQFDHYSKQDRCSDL

Structure (SMILES) | IC50 (Acetylcholinesterase [1]) | IC50 (Acetylcholinesterase [2]) | IC50 (Acetylcholinesterase [3])
CCCCC1=NC2(CCCC2)C(=O)N1Cc1ccc(Br)cc1 | 67.5 nM | 70 nM | 70 nM
CCCCC1=NC2(CCCC2)C(=O)N1Cc1ccc(-c2ccccc2C#N)cc1 | 90 nM | 90 nM | 82.5 nM
CCCCC1=NC2(CCCC2)C(=O)N1CC(=O)c1ccc(Cl)cc1 | 280 nM | 280 nM | 286 nM
CN(C)C(=O)Oc1cccc([N+](C)(C)C)c1 [NEOSTIGMINE BROMIDE] | 47.5 nM | 35 nM | 
CCCCC1=NC2(CCCC2)C(=O)N1Cc1ccc(-c2ccccc2C(=O)OC)cc1 | 236 nM | 243 nM | 241 nM
CCCCC1=NC2(CCCC2)C(=O)N1CCN1C(=O)c2ccccc2C1=O | 250 nM | 234 nM | 231 nM
CCCCC1=NC2(CCCC2)C(=O)N1Cc1ccc([N+](=O)[O-])cc1 | 149 nM | 134 nM | 135 nM
CCCCC1=NC2(CCCC2)C(=O)N1Cc1ccc(-c2ccccc2C(=O)OC(C)(C)C)cc1 | 277 nM | 271 nM | 269 nM
CCCCC1=NC2(CCCC2)C(=O)N1Cc1cc2c(cc1C)OCO2 | 212 nM | 216 nM | 232 nM
CCCCC1=NC2(CCCC2)C(=O)N1Cc1cc(OC)c(OC)cc1Br | 80 nM | 77.5 nM | 82.5 nM
